Assays:
MDA-MB-231 [1] = assay: Cytotoxicity against breast cancer MDA-MB-231 cell line by MTT assay; type: functional, cell-based; details: Homo sapiens
Procedure, shortened: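 MDA-MB-231 cells were screened by MTT in an automated format across decreasing compound concentrations. Viability was expressed as % of untreated control, with 70% of control as the arbitrary cutoff for reduced viability at 10 µM. IC50 values are approximate and were assigned to concentration ranges.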

SH-SY5Y = assay: Cytotoxicity against neuroblastoma SHSY5Y cell line by MTT assay at 100 uM; type: functional, Homo sapiens
Procedure, shortened: (§1)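 Cells were exposed to compound at 100 µM for 48 h. Values are % viability relative to untreated control cells, given as mean ± SEM of four determinations.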

RBL-2H3 = assay: Cytotoxicity against basophilic leukemia RBL 2H3 cell line by MTT assay at 100 uM; type: functional, Rattus norvegicus; procedure, shortened: as §1
MDA-MB-231 [2] = assay: Cytotoxicity against breast cancer MDA-MB-231 cell line by MTT assay at 100 uM; type: functional, Homo sapiens; procedure, shortened: as §1
FG2 = assay: Cytotoxicity against human pancreatic carcinoma FG2 cell line by MTT assay at 100 uM; type: functional; procedure, shortened: as §1

| SMILES | IC50 (MDA-MB-231 [1]) [µM] | also measured |
| --- | --- | --- |
| COc1cc(OC)cc(-n2cc(-c3ccc(O)c(OC)c3)nn2)c1 | 10 | – |
| COc1cc(-n2cc(-c3ccc(N)cc3)nn2)cc(OC)c1OC | > 10 | – |
| COc1ccc(-n2cc(-c3ccc(O)c(OC)c3)nn2)cc1 | > 10 | – |
| Nc1ccc(-c2cn(-c3c(O)c(F)cc(F)c3F)nn2)cc1 | > 10 | – |
| COc1ccc(-c2cn(-c3cc(OC)c(OC)c(OC)c3)nn2)cc1 | > 10 | – |
| Oc1cc(O)cc(-c2cn(-c3ccc(Oc4ccccc4)cc3)nn2)c1 | > 10 | – |
| Oc1ccc(-n2cc(-c3cc(O)cc(O)c3)nn2)cc1 | – | Activity (SH-SY5Y): 86.6%; Activity (RBL-2H3): 114%; Activity (MDA-MB-231 [2]): 95.5%; Activity (FG2): 91.9% |
| COc1ccc(-c2cn(-c3ccc(OC(F)(F)F)cc3)nn2)cc1 | 1 | – |
| COc1cc(-c2cn(-c3ccc(Oc4ccccc4)cc3)nn2)cc(OC)c1OC | 10 | – |
| COc1ccc(-c2cn(-c3ccc(OC)c(OC)c3)nn2)cc1 | > 10 | – |
| COc1ccc(-c2cn(-c3ccc(OC(F)(F)F)cc3)nn2)cc1OC | > 1 | – |
| COc1ccc(-c2cn(-c3ccc(OC)c(OC)c3)nn2)cc1O | > 0.1 | – |
| COc1ccc(-c2cn(-c3cc(O)cc(O)c3)nn2)cc1 | – | Activity (SH-SY5Y): 62.2%; Activity (RBL-2H3): 99.6%; Activity (MDA-MB-231 [2]): 72.2%; Activity (FG2): 83.7% |
| COc1ccc(-n2cc(-c3cc(OC)c(OC)c(OC)c3)nn2)cc1 | > 10 | – |
| COc1cc(-c2cn(-c3cc(OC)c(OC)c(OC)c3)nn2)ccc1O | > 10 | – |
| Nc1ccc(-c2cn(-c3ccc4c(c3)OCO4)nn2)cc1 | > 10 | – |
| COc1ccc(-n2cc(-c3cc(O)cc(O)c3)nn2)cc1O | > 10 | – |
| COc1ccc(-c2cn(-c3ccc(Oc4ccccc4)cc3)nn2)cc1 | > 0.1 | – |
| COc1cc(-c2cn(-c3ccc4c(c3)OCO4)nn2)ccc1O | > 10 | – |
| COc1cc(OC)cc(-c2cn(-c3c(O)c(F)cc(F)c3F)nn2)c1 | > 10 | – |
| Oc1cc(O)cc(-c2cn(-c3ccc4c(c3)OCO4)nn2)c1 | > 1 | – |
| COc1ccc(-c2cn(-c3ccc(OC)cc3)nn2)cc1 | > 0.1 | – |
| COc1cc(OC)cc(-n2cc(-c3ccc(OC)c(OC)c3)nn2)c1 | > 1 | – |
| COc1ccc(-n2cc(-c3ccc(N)cc3)nn2)cc1OC | > 10 | – |
| COc1ccc(-c2cn(-c3cc(OC)cc(OC)c3)nn2)cc1 | – | Activity (SH-SY5Y): 85.9%; Activity (RBL-2H3): 113%; Activity (MDA-MB-231 [2]): 99.3%; Activity (FG2): 100.8% |
| COc1cc(OC)cc(-n2cc(-c3cc(OC)c(OC)c(OC)c3)nn2)c1 | > 1 | – |

| SMILES | IC50 (MDA-MB-231 [1]) [µM] | also measured |
| --- | --- | --- |
| COc1cc(OC)cc(-c2cn(-c3ccc(OC(F)(F)F)cc3)nn2)c1 | > 1 | – |
| COc1cc(-c2cn(-c3cc(OC)c(OC)c(OC)c3)nn2)cc(OC)c1OC | > 10 | – |
| Oc1cc(O)cc(-c2cn(-c3ccc(OC(F)(F)F)cc3)nn2)c1 | > 10 | – |
| COc1cc(-c2cn(-c3c(O)c(F)cc(F)c3F)nn2)ccc1O | 10 | – |
| COc1ccc(-c2cn(-c3ccc(Oc4ccccc4)cc3)nn2)cc1O | > 10 | – |
| COc1ccc(-c2cn(-c3ccc4c(c3)OCO4)nn2)cc1 | 1 | – |
| Oc1ccc(-c2cn(-c3cc(O)cc(O)c3)nn2)cc1 | – | Activity (SH-SY5Y): 93.4%; Activity (RBL-2H3): 110%; Activity (MDA-MB-231 [2]): 97%; Activity (FG2): 93.7% |
| COc1ccc(-n2cc(-c3cc(O)cc(O)c3)nn2)c(OC)c1 | 10 | – |
| COc1ccc(-n2cc(-c3ccc(O)c(OC)c3)nn2)cc1O | > 10 | – |
| COc1ccc(-c2cn(-c3ccc(OC)cc3OC)nn2)cc1 | > 10 | – |
| COc1ccc(-c2cn(-c3ccc(OC(F)(F)F)cc3)nn2)cc1O | > 10 | – |
| COc1cc(OC)cc(-n2cc(-c3cc(O)cc(O)c3)nn2)c1 | > 10 | – |
| COc1ccc(-n2cc(-c3cc(O)cc(O)c3)nn2)cc1OC | > 10 | – |
| COc1cc(OC)cc(-c2cn(-c3cc(OC)c(OC)c(OC)c3)nn2)c1 | > 10 | – |
| COc1ccc(-n2cc(-c3ccc(N)cc3)nn2)cc1O | > 10 | – |
| COc1ccc(-n2cc(-c3cc(OC)c(OC)c(OC)c3)nn2)cc1O | 10 | – |
| COc1ccc(-n2cc(-c3ccc(OC)c(O)c3)nn2)cc1 | > 10 | – |
| COc1ccc(-c2cn(-c3ccc4c(c3)OCO4)nn2)cc1O | > 10 | – |
| COc1cc(OC)cc(-c2cn(-c3ccc4c(c3)OCO4)nn2)c1 | > 10 | – |
| Nc1ccc(-c2cn(-c3ccc(Oc4ccccc4)cc3)nn2)cc1 | > 10 | – |
| COc1ccc(-n2cc(-c3cc(O)cc(O)c3)nn2)cc1 | > 10 | – |
| COc1ccc(-n2cc(-c3ccc(N)cc3)nn2)c(OC)c1 | > 10 | – |
| COc1ccc(-n2cc(-c3ccc(OC)c(OC)c3)nn2)cc1 | > 0.1 | – |
| COc1cc(OC)cc(-c2cn(-c3cc(OC)cc(OC)c3)nn2)c1 | > 10 | – |
| COc1ccc(-c2cn(-c3ccc(Oc4ccccc4)cc3)nn2)cc1OC | 10 | – |
| COc1ccc(-c2cn(-c3ccc4c(c3)OCO4)nn2)cc1OC | 10 | – |

| SMILES | IC50 (MDA-MB-231 [1]) [µM] | also measured |
| --- | --- | --- |
| COc1cc(OC)cc(-c2cn(-c3ccc(OC)c(O)c3)nn2)c1 | > 10 | – |
| Nc1ccc(-c2cn(-c3ccc(OC(F)(F)F)cc3)nn2)cc1 | > 0.01 | – |
| COc1cc(-n2cc(-c3cc(O)cc(O)c3)nn2)cc(OC)c1OC | > 10 | – |
| COc1cc(OC)cc(-c2cn(-c3ccc(OC)cc3OC)nn2)c1 | > 10 | – |
| COc1cc(OC)cc(-n2cc(-c3ccc(N)cc3)nn2)c1 | > 10 | – |
| COc1ccc(-c2cn(-c3c(O)c(F)cc(F)c3F)nn2)cc1O | > 10 | – |
| COc1ccc(-n2cc(-c3ccc(OC)c(O)c3)nn2)c(OC)c1 | > 10 | – |
| COc1cc(OC)cc(-c2cn(-c3ccc(Oc4ccccc4)cc3)nn2)c1 | > 10 | – |
| COc1ccc(-c2cn(-c3ccc(OC)c(O)c3)nn2)cc1O | > 10 | – |
| COc1cc(OC)cc(-n2cc(-c3ccc(OC)c(O)c3)nn2)c1 | > 10 | – |
| COc1ccc(-n2cc(-c3cc(OC)c(OC)c(OC)c3)nn2)c(OC)c1 | > 10 | – |
| COc1ccc(-n2cc(-c3ccc(N)cc3)nn2)cc1 | > 0.1 | – |
| COc1cc(-c2cn(-c3ccc(OC(F)(F)F)cc3)nn2)cc(OC)c1OC | > 10 | – |
| COc1ccc(-n2cc(-c3cc(OC)cc(OC)c3)nn2)cc1 | – | Activity (SH-SY5Y): 78.6%; Activity (RBL-2H3): 116%; Activity (MDA-MB-231 [2]): 93.2%; Activity (FG2): 88.2% |
| COc1ccc(-c2cn(-c3c(O)c(F)cc(F)c3F)nn2)cc1 | > 1 | – |
| COc1ccc(-c2cn(-c3cc(OC)c(OC)c(OC)c3)nn2)cc1O | > 10 | – |
| COc1cc(-c2cn(-c3ccc4c(c3)OCO4)nn2)cc(OC)c1OC | 10 | – |
| COc1cc(OC)cc(-c2cn(-c3ccc(OC)c(OC)c3)nn2)c1 | 10 | – |
| COc1cc(-c2cn(-c3ccc(OC(F)(F)F)cc3)nn2)ccc1O | 10 | – |
| COc1ccc(-c2cn(-c3ccc(OC)c(O)c3)nn2)cc1 | > 0.1 | – |
| COc1ccc(-n2cc(-c3ccc(OC)c(OC)c3)nn2)cc1O | > 1 | – |
| COc1ccc(-c2cn(-c3ccc(N)cc3)nn2)cc1O | > 10 | – |
| COc1ccc(-c2cn(-c3ccc(N)cc3)nn2)cc1 | > 0.1 | – |
| Oc1ccc(/C=C/c2cc(O)cc(O)c2)cc1 [RESVERATROL] | – | Activity (SH-SY5Y): 33.5%; Activity (RBL-2H3): 52.1%; Activity (MDA-MB-231 [2]): 67.9%; Activity (FG2): 42.2% |

From ChEMBL document CHEMBL1148612, “Rapid synthesis of triazole-modified resveratrol analogues via click chemistry” (J Med Chem, 2006)
